Results published in ChEMBL document CHEMBL1124711, “Design and synthesis of 14 alpha-methyl-15-aza-D-homosterols as novel antimycotics” (1990).
Converted amounts (≈) assume the structure as drawn.

How the values were obtained:
[1] = tested on: Candida albicans; assay: Minimum inhibitory concentration was determined against Candida albicans 3153A strain; format: functional
[2] = tested on: Candida albicans; assay: Minimum fungicidal concentration was determined against Candida albicans 3153A strain; format: functional
Procedure, shortened: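 Fungicidal endpoint: lowest drug concentration whose subcultures were negative or grew fewer than three colonies.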

[3] = tested on: Mus musculus; assay: The number of survivors/total infected at day 14 was determined after (ip) administration of 2 mg/kg in Candida albicans infected mice; 4/10; format: functional
[4] = tested on: Mus musculus; assay: The number of survivors/total infected at day 14 was determined after (ip) administration of 1 mg/kg in Candida albicans infected mice; 10/10
[5] = tested on: Mus musculus; assay: The number of survivors/total infected at day 14 was determined after (ip) administration of 2 mg/kg in Candida albicans infected mice; 6/10; format: functional
[6] = Candida albicans, read-out: MIC
[7] = Candida albicans, read-out: MFC

Compound	MIC [1]	MIC [1, 6]	MFC [2]	MFC [2, 7]	No. of survivors [3]	No. of survivors [4]	No. of survivors [5]
OC(Cn1cncn1)(Cn1cncn1)c1ccc(F)cc1F [FLUCONAZOLE]	0.8 mg/L (≈ 2.61 µM)	0.8 mg/L (≈ 2.61 µM)	–	–	–	–	–
CC(C)CCC[C@@H](C)C1CCN[C@@]2(C)C3=CCC4C(C)(C)[C@@H](O)CC[C@]4(C)C3CC[C@]12C (stereo partly drawn)	1.6 mg/L (≈ 3.61 µM)	1.6 mg/L (≈ 3.61 µM)	3.1 mg/L (≈ 6.99 µM)	3.1 mg/L (≈ 6.99 µM)	–	–	–
CC(C)[C@@H](C)/C=C/[C@@H](C)C1CCN[C@@]2(C)C3=CCC4C(C)(C)[C@@H](O)CC[C@]4(C)C3CC[C@]12C (stereo partly drawn)	1.6 mg/L (≈ 3.51 µM)	1.6 mg/L (≈ 3.51 µM)	6.3 mg/L (≈ 13.8 µM)	6.3 mg/L (≈ 13.8 µM)	–	–	–
CC(C)CCC[C@@H](C)C1CCN[C@@]2(C)C3=C(CC[C@]12C)[C@@]1(C)CC[C@H](O)CC1CC3 (stereo partly drawn)	3.1 mg/L (≈ 7.46 µM)	3.1 mg/L (≈ 7.46 µM)	6.3 mg/L (≈ 15.2 µM)	6.3 mg/L (≈ 15.2 µM)	4	–	–
CC(C)CCC[C@@H](C)C1CC(=O)N[C@@]2(C)C3=CCC4C[C@@H](O)CC[C@]4(C)C3CC[C@]12C (stereo partly drawn)	–	> 100 mg/L	–	–	–	–	–
CC(C)[C@@H](C)/C=C/[C@@H](C)C1CCN[C@@]2(C)C3=CCC4C[C@@H](O)CC[C@]4(C)C3CC[C@]12C (stereo partly drawn)	0.8 mg/L (≈ 1.87 µM)	0.8 mg/L (≈ 1.87 µM)	6.3 mg/L (≈ 14.7 µM)	6.3 mg/L (≈ 14.7 µM)	–	–	–
C[C@@H]1[C@H](O)[C@@H](C)/C=C/C=C/C=C/C=C/C=C/C=C/C=C/[C@H](O[C@@H]2O[C@H](C)[C@@H](O)[C@H](N)[C@@H]2O)C[C@@H]2O[C@](O)(C[C@@H](O)C[C@@H](O)[C@H](O)CC[C@@H](O)C[C@@H](O)CC(=O)O[C@H]1C)C[C@H](O)[C@H]2C(=O)O [AMPHOTERICIN B]	0.16 mg/L (≈ 0.173 µM)	0.16 mg/L (≈ 0.173 µM)	–	–	–	10	–
CC(C)CCC[C@@H](C)C1CCN[C@@]2(C)C3=CCC4C[C@@H](O)CC[C@]4(C)C3CC[C@]12C (stereo partly drawn)	1.6 mg/L (≈ 3.85 µM)	1.6 mg/L (≈ 3.85 µM)	6.3 mg/L (≈ 15.2 µM)	6.3 mg/L (≈ 15.2 µM)	–	–	6
